Compound activity deposited in PubChem BioAssay by several laboratories.
Only some compounds are listed: those with a hit (about 1.9% of all), similar ones and a draw of the others.
Hck Nef HTS: inhibitors of human Hck kinase activated by Nef; hit rate 0.68% among 220,000; inhibition, % at 20 µM; AID 463187; P08631; Recombinant Hck-YEEI plus Nef, Z-Lyte FRET kinase assay;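 active = Hck-Nef kinase inhibition above about 50%, limit read from the data; inactive = inhibition below that limit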;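 note: 0% = DMSO with Hck plus Nef and 100% = Hck alone without Nef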
RanGTP-Imp inh: inhibitors of RanGTP-importin-beta interaction, primary screen, biochemical, FRET, CFP-Ran, YFP-importin-beta, homogeneous. hit rate 1.1% among 300,000. inhibition, % (test concentration not listed). cell-free CFP-Ran/YFP-importin-beta FRET ratio;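 active = more than half of the replicate wells show a fall in the fluorescence ratio signal beyond about 16%, limit read from the data, passing the limit was not always enough; inconclusive = exactly half of the replicate wells pass the set limit; inactive = fewer than half of replicates pass the limit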;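 note: 0% = DMSO wells and 100% = Ran loaded with GDP instead of GTP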
Runt-CBFb FRET: blocks binding of human RUNX1 Runt domain to CBFb | Q01196+Q13951 | Cerulean-Runt/Venus-CBFb FRET ratio 530/480, 1 h | inhibition, % at 20 µM | hit rate 0.46% among 220,000;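 active = inhibition over about 50% at 20 µM in the single-dose screen, limit read from the data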;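 note: 0% = DMSO wells and 100% = excess unlabeled CBFb competitor control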
Target sequence (Q01196 whole entry, looked up, the tested form may be a part): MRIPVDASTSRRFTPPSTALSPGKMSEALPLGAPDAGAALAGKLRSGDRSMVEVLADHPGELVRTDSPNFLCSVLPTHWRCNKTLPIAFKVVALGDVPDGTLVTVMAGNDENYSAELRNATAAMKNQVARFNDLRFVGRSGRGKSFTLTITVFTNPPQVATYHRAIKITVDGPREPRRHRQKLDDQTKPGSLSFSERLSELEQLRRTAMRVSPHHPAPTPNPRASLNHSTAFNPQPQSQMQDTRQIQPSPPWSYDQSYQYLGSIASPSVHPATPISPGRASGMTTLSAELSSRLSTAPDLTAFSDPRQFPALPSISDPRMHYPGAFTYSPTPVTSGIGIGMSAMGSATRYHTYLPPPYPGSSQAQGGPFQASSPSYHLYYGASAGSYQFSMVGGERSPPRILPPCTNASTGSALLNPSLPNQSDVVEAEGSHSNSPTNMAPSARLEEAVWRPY
Target sequence (Q13951 whole entry, looked up, the tested form may be a part): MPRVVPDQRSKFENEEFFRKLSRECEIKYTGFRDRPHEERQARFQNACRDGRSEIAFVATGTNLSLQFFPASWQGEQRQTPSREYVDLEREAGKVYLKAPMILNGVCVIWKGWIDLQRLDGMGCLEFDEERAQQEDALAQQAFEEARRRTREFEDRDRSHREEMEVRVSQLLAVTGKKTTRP
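Schedule: protein complex preformed 1 h, compound exposure 1 h, room temperature, dark; test system: Cerulean-labeled Runt domain protein; amount: 100 nM per protein; buffer or medium: Tris 50 mM pH 7.5, KCl, K2SO4, 0.01% BSA; read-out: loss of energy transfer signal; detection: FRET fluorescence; controls: 5 µM unlabeled CBFb as full-inhibition high control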
Runt-SMMHC FRET: inhibitors of human RUNX1 Runt domain binding to CBFb-SMMHC; AID 1434; hit rate 0.74% among 220,000; Q01196+Q13951; Cerulean-Runt/Venus-CBFb-SMMHC FRET ratio 530/480, 1 h; inhibition, % at 20 µM;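 active = mean inhibition across duplicate retests at 20 µM reaching about 50%, limit read from the data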;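 note: 0% = DMSO wells and 100% = wells with excess untagged CBFb-SMMHC; inhibitors lower the FRET ratio by blocking Runt binding to CBFb-SMMHC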
RUNX1 CBFb TR: Runt-CBFb binding inhibition; hit rate 20% among 480; shares compounds with Runt-CBFb FRET; TR-FRET RUNX1 Runt domain-CBFb binding; inhibition, % at 20 µM; in the data active = inhibition above about 40%
YIC counter: counter-screen for RanGTP-importin-beta inhibitors: YIC FRET probe | Purified YIC probe, intramolecular FRET ratio YFP/CFP | shares compounds with RanGTP-Imp inh | IC50, µM | hit rate 40% among 1,000;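 active = fitted half-maximal inhibitory concentration no more than tenfold above the top dose tested; inconclusive = flat fit with 30 to 70% activity, or poor fit; inactive = half-maximal concentration beyond tenfold above the top dose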
Hck Nef conf: Hck-Nef kinase inhibition, confirmation; shares compounds with Hck Nef HTS; Recombinant Hck-YEEI:Nef, Z-Lyte FRET kinase assay; calls only at 10 µM; hit rate 28% among 1,300; AID 463188;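 active = average inhibition of at least 50%, with Z-scores no higher than 3 in both the phospho-tyrosine peptide and fluorescence counterscreens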
Numbers without * were called inactive; i = inactive; ? = inconclusive; . = no result given; + = active, no number.

SMILES	Hck Nef HTS	RanGTP-Imp inh	Runt-CBFb FRET	Runt-SMMHC FRET	RUNX1 CBFb TR	others
Cc1ccccc1NC(=O)NC1(C(=O)N2CCC(C(N)=O)CC2)CCCCC1	.	0.8	.	.	.
O=C(NCCO)c1cccc2c1-c1ccccc1C2=O	1.8	-1.6	2.0	-1.2	.
CN1C(=O)/C(=C2/C=Cc3ccccc3N2CCCS(=O)(=O)O)SC1=S	5.6	-5.6	-2.4	-2.1	.
COCCNC(=O)c1c(N)n(-c2cccc(C)c2)c2nc3ccccc3nc12	60.0*	97.4*	60.4*	78.8*	24.7
CCOc1cc(-c2nc3ccccc3s2)ccc1O	+	2.9	54.9*	116.7*	38.2
Nc1c(C(=O)NCCN2CCOCC2)c2nc3ccccc3nc2n1CCc1ccccc1F	51.5*	93.0*	70.1*	61.3*	24.1	Hck Nef conf=i
CCOc1ccc2nc(NCCCNC(=O)c3cc(OC)c(OC)c(OC)c3)c(C#N)cc2c1	-12.7	134.9*	59.5*	81.1*	7.1
CN1CCc2c(sc(NC(=O)c3ccc(S(=O)(=O)N4CCc5ccccc54)cc3)c2C(N)=O)C1	-44.7	2.8	7.3	13.6	.
CCS(=O)(=O)Nc1cc(-c2nc3cccnc3s2)ccc1C	0.5	2.4	3.6	-6.8	.
CC(=O)N1CCN=C1SCc1ccc(C)cc1	-6.6	-1.9	0.1	0.5	.
Cc1ccc(NC(=O)COC(=O)CN2C(=O)NC3(CCCC3)C2=O)cc1S(=O)(=O)N(C)C	25.8	0.9	-44.5	-1.0	.
CCC1(C)Cc2c(sc3[nH]c(=O)[nH]c(=O)c23)CS1 (stereo unspecified)	0.4	5.9	56.7*	.	17.7
O=C(Oc1cc2oc(=O)c3c(c2cc1Cl)CCCC3)c1cccs1	77.9*	.	76.4*	133.1*	26.2
CN(C)Cc1c(O)ccc2c3c(c(=O)oc12)CCCCC3	75.9*	20.2*	70.0*	136.0*	4.4	YIC counter=21.6*
c1ccc2nc3ccccc3nc2c1	-5.5	3.6	-0.6	-0.8	.
CC(C)CC(=O)NN1CCCCC1	-22.2	8.8	75.3*	-0.2	58.5*
COc1ccc(C(=O)NC(=S)SCC(=O)O)cc1	24.5	-0.6	16.8	-4.0	.
O=C(NNc1cc(Br)c(O)c(Br)c1)c1ccccc1	14.5	-3.8	77.7*	36.5	44.8*
CCCCc1cc(=O)oc2c(CN(CC)CC)c(O)c(Cl)cc12	154.6*	?	74.9*	150.2*	-32.1
c1coc(-c2nc(-c3ccco3)c(-c3ccco3)nc2-c2ccco2)c1	59.8*	59.6*	51.1*	46.3	-37.6	Hck Nef conf=i
CCOC(=O)c1cc2c(=O)n3ccccc3nc2n(CCOC)c1=NC(=O)C(C)(C)C	101.0*	76.6*	76.6*	-15.6	-7.3
CCn1c(O)c(/C=N/NC(=O)c2ccncc2)c(=O)n(CC)c1=S	8.9	2.3	58.8*	63.2*	-26.4
CC(OC(=O)CCc1c[nH]c2ccccc12)C(=O)c1ccccc1 (stereo unspecified)	16.3	-1.5	-1.2	1.9	.
Cc1ncc(CO)c(/C=N/NC(=S)Nc2cccc(Cl)c2)c1O	-61.5	4.5	14.9	29.5	.
CCN(CC)CCNc1ncnc2c1[nH]c1ccc(OC)cc12	3.2	-3.4	.	.	.
SMILES	Hck Nef HTS	RanGTP-Imp inh	Runt-CBFb FRET	Runt-SMMHC FRET	RUNX1 CBFb TR	others
COc1ccc(-n2c(N)c(C(=O)NCc3ccco3)c3nc4ccccc4nc32)cc1	68.9*	37.4*	50.7*	120.0*	21.3	Hck Nef conf=i
COc1ccc(C2=NN(C(=O)CSc3nc4ncc(Cl)cc4[nH]3)C(c3ccco3)C2)cc1 (stereo unspecified)	21.5	-4.2	17.2	18.6	.
CCc1nnc(NC(=O)CSc2nnc(-c3cccnc3)n2CC)s1	4.2	?	77.1*	-8.7	-10.1
COC(=O)C1=C(C)NC2=C(C(=O)CCC2)C1c1cccc(C)n1 (stereo unspecified)	22.4	19.0*	60.3*	132.4*	4.0	YIC counter=31.2*
S=C(Nc1ccc2nc(-c3ccccn3)c(-c3ccccn3)nc2c1)N1CCCCC1	16.1	.	.	.	.
Cn1c(=O)c2c(ncn2Cc2ccccc2)n(C)c1=O	13.0	-4.3	0.5	1.2	.
O=c1oc2ccccc2cc1-c1nc(-c2cccs2)cs1	0.6	-85.1	-24.4	-128.9	.
CC1=C(C(=O)OC(C)C)C(c2cccnc2)C2=C(CC(C)(C)CC2=O)N1 (stereo unspecified)	34.1	18.7*	77.4*	101.7*	.	YIC counter=23.2*
O=C(Cn1c2ccccc2c(=O)c2ccccc21)N/N=C/c1ccc(N2CCCC2)c([N+](=O)[O-])c1	37.2	28.4*	75.5*	132.9*	-1.0	YIC counter=>50
CCSc1nc2c(c(=O)[nH]1)C(c1ccc(C)cc1)C1=C(CCCC1=O)N2 (stereo unspecified)	25.5	0.4	-2.6	0.5	.
CCCCn1c(N)c(N(CCOC)C(=O)c2ccc(S(=O)(=O)N3CCC(C)CC3)cc2)c(=O)[nH]c1=O	.	0.2	.	.	.
CCNc1ccc2c(Cl)cc(=O)oc2c1	51.9*	36.4*	54.6*	95.3*	6.6	Hck Nef conf=i
CN1CCN(C(=S)C(=O)Nc2ccc(Br)cc2)CC1	-44.7	-5.1	54.9*	28.4	14.2
FC(F)(F)c1nnc2c(Sc3ccccc3)nc3ccccc3n12	0.5	5.8	4.4	9.8	.
CCC(=O)Nc1cc(C(=O)O)ccc1Sc1ccc(Cl)cc1	12.6	1.8	-1.3	-0.1	.
CC(C)(C)c1ccc(COn2ccnc2)cc1	-2.7	2.1	-2.5	0.6	.
Cc1nc2ccc(S(=O)(=O)Nc3ccc(-c4nc5cccnc5s4)cc3)cc2s1	55.6*	21.5*	74.1*	.	85.5*	YIC counter=38.5*
O=C(CN1CCN(Cc2ccccc2)CC1)Nc1cccc(C(F)(F)F)c1	0.5	0.6	-3.3	-2.8	.
CCn1c(=N)c(S(=O)(=O)c2ccc(Cl)cc2)cc2c(=O)n3ccccc3nc21	20.3	2.3	.	.	.
O=C(CN1CCN(c2ccccc2)CC1)Nc1cccc(C(F)(F)F)c1	-0.5	9.2	59.4*	-1.0	-15.5
O=S(=O)(Nc1nc(-c2sccc2Cl)cs1)c1cc(Cl)ccc1Cl	42.9	-2.9	2.9	0.4	.
CN1C(=O)N(C)C2(c3ccccc3)Nn3c(s/c(=C/c4ccccc4F)c3=O)=NC12c1ccccc1 (stereo unspecified)	-0.2	-1.7	10.3	-7.3	.
CN1CCc2c(sc(NC(=O)c3cc4cc([N+](=O)[O-])ccc4s3)c2C(N)=O)C1	21.3	3.6	5.0	17.2	.
